Source: PubChem BioAssay (several laboratories)
In the library only some 4.3% were active in any assay of this set; here they are far more common.
RBBP9 inhibitor – blocks human serine hydrolase RBBP9 | recombinant RBBP9, FP-Rh probe fluorescence polarization | inhibition, % at 7.94 µM | 220,000 tested, 0.2% active;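 active = inhibition above the campaign mean of all tested compounds plus 3 SD, cut at about 14% in these data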;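 also: plate controls were DMSO wells with RBBP9 for no effect and wells lacking RBBP9 protein for full effect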
Target sequence (O75884 whole entry, looked up): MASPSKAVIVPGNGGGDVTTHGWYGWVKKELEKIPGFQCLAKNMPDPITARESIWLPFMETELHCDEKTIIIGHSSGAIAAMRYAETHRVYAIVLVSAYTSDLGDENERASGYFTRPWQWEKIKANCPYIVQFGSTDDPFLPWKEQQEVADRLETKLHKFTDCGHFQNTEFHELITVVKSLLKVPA
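Controls: DMSO-treated enzyme wells and wells lacking RBBP9 | Material: RBBP9 protein | Technique: Fluorescence polarization | Replication: Single well per compound, no replicates | Buffer or medium: Tris-NaCl-Pluronic buffer, pH 8.0 | Timing: 30 min compound preincubation, 45 min probe labeling, 25 °C | Read-out basis: Percent inhibition from mP, scaled between DMSO and no-protein wells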
ALR inh – human ALR oxidase inhibition via reduced H2O2; inhibition, % (no concentration beside the values); 290,000 tested, 3.8% active; P55789; purified ALR, DTT oxidation, H2O2 HRP-luminol luminescence;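 active = mean replicate inhibition above about 79%, with every replicate also reaching it, limit read from the data; inconclusive = only one of the two criteria met; inactive = mean below limit and not every replicate reaching it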
Rin1 Abl inh – human Rin1-Abl interaction inhibition | P00519+Q13671 | TR-FRET Rin1/Abl binding, biochemical | inhibition, % at 7.35 µM | 360,000 tested, 0.4% active; in the data active = inhibition above about 5%, passing the limit was not always enough
UBC13 inh – blocks human UBC13 polyubiquitin chain formation | P61088 | TR-FRET | inhibition, % at 20 µM | 330,000 tested, 0.47% active | AID 485273; in the data active = inhibition above about 45%, passing the limit was not always enough; inconclusive = no clear call, values can overlap the other calls
Target sequence (P61088 whole entry, looked up): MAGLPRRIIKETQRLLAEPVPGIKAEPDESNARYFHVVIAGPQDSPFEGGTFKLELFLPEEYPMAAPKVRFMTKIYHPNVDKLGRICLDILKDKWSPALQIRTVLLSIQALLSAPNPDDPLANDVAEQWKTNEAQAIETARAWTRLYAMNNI
SUMO HTRF inh – blocks human SUMOylation mediated by UBC9 | 290,000 tested, 0.36% active | inhibition, % at 35 µM | P63279 | HTRF SUMOylation assay, SAE1/SAE2 + UBC9, in vitro; in the data active = inhibition above about 50%, passing the limit was not always enough; inconclusive = no clear call, values can overlap the other calls
Target sequence (P63279 whole entry, looked up): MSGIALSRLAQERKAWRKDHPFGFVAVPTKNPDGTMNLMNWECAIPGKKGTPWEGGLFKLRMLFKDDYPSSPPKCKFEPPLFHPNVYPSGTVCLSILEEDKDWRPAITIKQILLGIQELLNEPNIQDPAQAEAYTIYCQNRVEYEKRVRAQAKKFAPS
PREPL inh – inhibitors of human prolyl oligopeptidase-like enzyme PREPL; inhibition, % at 5.96 µM; 320,000 tested, 0.68% active; Q4J6C6; recombinant PREPL, fluorescence polarization activity-based probe; AID 2751; in the data active = inhibition above about 43%;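 also: 0% = enzyme with DMSO and 100% = wells lacking enzyme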
Active calls of the source: *; u = inconclusive; x = no result given.

SMILES | RBBP9 inhibitor | ALR inh | Rin1 Abl inh | UBC13 inh | SUMO HTRF inh | PREPL inh
CCC(C)C(=O)Nc1nnc(CCc2ccccc2)s1 (stereo unspecified) | x | 24 | 2 | -3 | -6 | 11
CC1=NN(c2cccc(Cl)c2)C(=O)C1 | -5 | -12 | 32* | -13 | 12 | 4
COc1ccc(-c2cc3ccccc3n2CC(O)CN2CCOCC2)cc1 (stereo unspecified) | 1 | -4 | 0 | 8 | 30 | 9
CCOc1ccc(NC(=O)c2cc3n(n2)C(C(F)(F)F)CC(c2ccco2)N3)cc1 (stereo unspecified) | 0 | -4 | 1 | 4 | 14 | -2
COc1ccc(-c2cc(C#N)nc(N3CCN(C)CC3)n2)cc1 | -10 | -5 | 0 | -8 | 10 | -48
COCCN(C(=O)c1cc(S(=O)(=O)N2CCCCC2)ccc1Cl)c1c(N)n(CC(C)C)c(=O)[nH]c1=O | x | x | -2 | 1 | x | x
CCCCCCn1c(N2CCCC2)nc2c1c(=O)n(C)c(=O)n2C | x | 97* | 4 | -2 | -7 | 8
O=C(O)c1cc(S(=O)(=O)Nc2ccc3cn[nH]c3c2)ccc1Cl | x | x | 2 | -3 | x | 9
COc1ccccc1CN1CC(C(=O)NCC2(O)CCCCC2)CCC1=O (stereo unspecified) | x | x | -4 | x | x | x
CN(C)c1cccc(C(=O)N2CCCC(CCC(=O)NCc3ccccc3F)C2)c1 (stereo unspecified) | x | 29 | 4 | -4 | -14 | 17
COc1cc(/C=N/NC(=O)c2cccc(S(=O)(=O)N3CCCC3)c2)ccc1O | x | 99* | -3 | -10 | x | 6
CCCn1nc(NS(=O)(=O)c2cccc3nonc23)c2cc3ccccc3nc21 | x | 99* | 1 | -24 | -6 | 19
CSc1ccc(CCNC(=O)c2cccc3c2C(=O)N(C2CCCCC2)C3)cc1 | x | -65 | 2 | 3 | -10 | -9
COc1ccc(C2CC(=O)c3cnc(NC(=O)c4ccccc4)nc3C2)cc1OC (stereo unspecified) | 2 | x | 3 | -8 | 7 | 2
O=[N+]([O-])c1ccc2c(c1)C=C1CCCCC1(N1CCCC1)O2 (stereo unspecified) | 0 | 92* | 1 | -4 | -2 | 0
COc1cccc(/C=N/N2C(=O)CSC2=S)c1O | 1 | 98* | -4 | 8 | 16 | 7
Cc1cnc(NC(=O)CSc2ccccc2)s1 | -2 | -4 | 5 | 9 | -7 | 10
CCOc1ccc(NC(=O)NC2CCCc3ccccc32)cc1 (stereo unspecified) | x | -8 | 0 | 2 | 14 | 9
NC(=O)c1cc(N)ccc1N1CCCCC1 | -3 | 99* | 3 | -2 | -4 | 5
O=C(O)/C(=C\c1ccccc1Cl)c1ccc(S(=O)(=O)N2CCCCC2)s1 | -12 | 2 | -2 | -30 | 25 | 3
CCCCN(C(=O)COc1ccc(F)cc1)c1c(N)n(CC(C)C)c(=O)[nH]c1=O | x | x | 2 | x | x | x
CCN(CC)c1ccc(/C=N/N2CCOCC2)c(O)c1 | -3 | u | -4 | -18 | 5 | -6
CCN(CC)c1ccc(/C=N/NC(=O)C(O)c2ccccc2)cc1 (stereo unspecified) | -7 | 100* | -6 | -5 | -6 | -2
Cc1nc(SCC(=O)Nc2ccc(CN3CCCC3)cc2)c2c(C)c(C)sc2n1 | x | 99* | 2 | 22 | x | 23
CC1(C(=O)NCc2ccccc2)Cc2c(-c3ccc4c(c3)OCO4)ccnc2O1 (stereo unspecified) | x | x | -5 | x | x | x
SMILES | RBBP9 inhibitor | ALR inh | Rin1 Abl inh | UBC13 inh | SUMO HTRF inh | PREPL inh
Cc1ccc2nc(-c3cccc(N)c3)[nH]c2c1 | -2 | 99* | -3 | 11 | 22 | 3
COc1cc(/C=N/n2c(C3CCCCC3)n[nH]c2=S)ccc1O | x | 98* | -2 | 0 | -9 | x
Cc1ccc(CNC(=O)COc2cccc3c2OC(C)(C)C3)cc1 | x | x | 3 | -4 | x | x
O=C(CSc1ccccc1)Nc1ccc(N2CCN(c3ccccc3)CC2)c(F)c1 | -9 | 100* | 0 | -11 | 6 | 19
Cc1oc2c(O)c(O)ccc2c(=O)c1-c1ccc(Cl)cc1 | x | 99* | 2 | -10 | -6 | -6
COCCNC(=O)c1cc2c(-c3ccc(Cl)cc3)nn(C)c2s1 | -9 | 92* | 2 | 20 | 6 | -11
C/C(=N\NC(=O)CCCNc1ccc(C)cc1)c1ccccn1 | -8 | 98* | 2 | -19 | -5 | 8
CCOCc1cnc(C)nc1NCC(=O)c1c(C)n(C)c2ccc(OC)cc12 | 4 | x | 1 | x | -38 | x
CCN(CC)CCCn1c2c(c(SCC(=O)Nc3ccc4c(c3)OCO4)nc1=O)CCC2 | x | 96* | -2 | 2 | x | 10
S=C(Nc1ccc(Br)cc1)NC1CCCCC1 | -10 | 26 | 2 | -9 | -15 | 4
O=C(COC(=O)CSc1ccc2ccccc2c1)NC1CCCC1 | -6 | 100* | -4 | -12 | -1 | 15
CCc1cccc(Oc2nn[nH]n2)c1 | -7 | 98* | -6 | -1 | 3 | 15
C/C(=N\Nc1nc2ccccc2[nH]1)c1ccc(Cl)s1 | -6 | 99* | -1 | -7 | -12 | 43
COc1cc(CC(=O)OCC(=O)Nc2cc([N+](=O)[O-])ccc2F)cc(OC)c1OC | -11 | 7 | 1 | -15 | -5 | 4
O=C(O)CSc1cc(C(=O)c2ccccc2O)cn2c(=O)c3c4c(sc3nc12)CCCC4 | -6 | x | 1 | x | 50* | x
CC1CN(C(=O)COC(=O)c2ccc(NC(=O)CC#N)cc2)CC(C)O1 (stereo unspecified) | -7 | 99* | 1 | -2 | 14 | -11
O=C(NNc1ccccc1)C(=O)NNS(=O)(=O)c1ccc([N+](=O)[O-])cc1 | -8 | 98* | 0 | 3 | -10 | -4
COc1ccc(-c2cnn(-c3ccccc3)c2N)cc1OC | 1 | 90* | 0 | -15 | 3 | 4
CCn1c(SCC(=O)Nc2ccc(N3CCOCC3)cc2)nnc1C1CC1 | x | 99* | 3 | -4 | x | 5
N#C/C(=N\Nc1ccccc1)C(=N)N1CCCCC1 | -2 | 99* | -1 | -17 | -12 | 14
O=C(COc1ccc(Br)cc1)N1CCN(c2ncccn2)CC1 | x | x | 1 | 1 | x | -11
CCOC(=O)N1CCC(NC(=O)CS(=O)Cc2nc(-c3ccccc3C)oc2C)CC1 (stereo unspecified) | x | 99* | -1 | -6 | 10 | 6
O=C(Nc1c(Cl)cc(Cl)cc1C(=O)NCCN1CCOCC1)c1cccc([N+](=O)[O-])c1 | -1 | 99* | 1 | -10 | 8 | -2
Nc1ccccc1OCP(=O)(c1ccccc1)c1ccccc1 | -2 | 96* | -2 | -9 | 0 | -8
CCN(CC)CCCNC(=O)c1cc2c(=O)n(CC)c3ccccc3c2s1 | x | x | -5 | 42 | 20 | -13
